Assay results: ChEMBL document CHEMBL1122501, “Potential antiatherosclerotic agents. 2. (Aralkylamino)- and (alkylamino) benzoic acid analogues of cetaben” (1983)

Columns and labels:
Rattus norvegicus [1] = test: In vivo sterol lowering activity dosed at 0.10 % of the diet; type: functional
How it was run: (§1)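 Male CFE or CD-1 Sprague-Dawley rats, 140-150 g; 8 per control group, 4 per test group. Compound mixed into ground chow (w/w) via MeOH-CHCl3 (1:3) solution, solvent evaporated; controls got solvent-treated chow. Fed ad libitum 5 days, food intake monitored, killed fed and bled. Serum sterols and triglycerides by adapted autoanalyzer methods; mean percent of control, Student's t test.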

Rattus norvegicus [2] = test: In vivo Triglyceride lowering activity at dose as 0.05 % of the diet.; type: functional; how it was run: as §1
Rattus norvegicus [3] = test: In vivo Sterol lowering activity at dose as 0.017 % of the diet; type: functional; how it was run: as §1
Rattus norvegicus [4] = test: In vivo Sterol lowering activity at dose as 0.05 % of the diet.; type: functional; how it was run: as §1
[5] = target: T1, Sterol O-acyltransferase 1 (Rattus norvegicus) (UniProt O70536); test: In vitro inhibitory activity against acyl coenzyme A:cholesterol acyltransferase (ACAT); design: concentration or dose not given beside the values; conditions: concentration not given here
T1 sequence (whole entry): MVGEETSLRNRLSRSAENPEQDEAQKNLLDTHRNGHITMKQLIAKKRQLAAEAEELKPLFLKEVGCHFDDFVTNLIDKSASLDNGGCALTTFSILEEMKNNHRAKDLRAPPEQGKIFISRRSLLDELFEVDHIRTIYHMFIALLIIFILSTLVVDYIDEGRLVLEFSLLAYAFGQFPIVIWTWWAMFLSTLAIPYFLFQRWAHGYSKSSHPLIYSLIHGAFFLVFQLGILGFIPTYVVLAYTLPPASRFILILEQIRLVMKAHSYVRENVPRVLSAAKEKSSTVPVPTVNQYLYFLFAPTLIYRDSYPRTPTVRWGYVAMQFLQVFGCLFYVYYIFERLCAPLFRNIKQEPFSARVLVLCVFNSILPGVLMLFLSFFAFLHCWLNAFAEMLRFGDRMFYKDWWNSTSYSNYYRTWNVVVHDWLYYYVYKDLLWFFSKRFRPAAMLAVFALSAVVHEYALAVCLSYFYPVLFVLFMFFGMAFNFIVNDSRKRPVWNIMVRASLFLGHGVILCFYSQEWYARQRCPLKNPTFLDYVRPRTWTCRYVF
How it was run: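 ACAT enzyme from rat adrenal homogenate in 0.2 M KH2PO4 buffer pH 7.4, 1000g 15 min 5 °C supernatant (microsomal fraction). Supernatant + BSA (50 mg/mL) + compound at final 5.2 μg/mL + buffer preincubated 10 min 37 °C; [14C]oleoyl-CoA (0.4 μCi) added, 30 min 37 °C. Lipids extracted, TLC; cholesteryl ester zone counted. Mean % inhibition vs no-compound control; Student's t test.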

Rattus norvegicus [6] = test: In vivo Triglyceride lowering activity at dose as 0.017 % of the diet.; type: functional; how it was run: as §1
Rattus norvegicus [7] = test: In vivo triglyceride lowering activity, dosed at 0.10 % of the diet.; type: functional; how it was run: as §1
Rattus norvegicus [8] = test: In vivo triglyceride lowering activity dosed at 0.10 % of the diet; type: functional; how it was run: as §1
Rattus norvegicus [9] = test: In vivo Sterol lowering activity at dose as 0.05 % of the diet; type: functional; how it was run: as §1
Rattus norvegicus [10] = test: In vivo triglyceride lowering activity dosed at 0.05 % of the diet; type: functional; how it was run: as §1
Rattus norvegicus [11] = test: In vivo Sterol lowering activity at dose as 0.025 % of the diet; type: functional; how it was run: as §1
Rattus norvegicus [12] = test: In vivo Triglyceride lowering activity at dose as 0.025% of the diet; type: functional; how it was run: as §1
Rattus norvegicus [13] = test: In vivo Sterol lowering activity at dose as 0.025 % of the diet.; type: functional; how it was run: as §1
Rattus norvegicus [14] = test: In vivo Triglyceride lowering activity at dose as 0.025% of the diet.; type: functional; how it was run: as §1
Rattus norvegicus [15] = test: In vivo Sterol lowering activity at dose as 0.10 % of the diet.; type: functional; how it was run: as §1
Rattus norvegicus [16] = test: In vivo Triglyceride lowering activity at dose as 0.025 % of the diet.; type: functional; how it was run: as §1
Rattus norvegicus [17] = test: In vivo Triglyceride lowering activity at dose as 0.017 % of the diet; type: functional; how it was run: as §1
Rattus norvegicus [18] = test: In vivo Sterol lowering activity at dose as 0.03 % of the diet.; type: functional; how it was run: as §1
Rattus norvegicus [19] = test: In vivo triglyceride lowering activity, dosed at 0.01 % of the diet.; type: functional; how it was run: as §1
Rattus norvegicus [20] = test: In vivo Sterol lowering activity at dose as 0.01 % of the diet..; type: functional; how it was run: as §1
Rattus norvegicus [21] = test: In vivo triglyceride lowering activity, dosed at 0.03 % of the diet; type: functional; how it was run: as §1

Row | inhibition [5] | SMILES | serum sterol, percent of control (Rattus norvegicus [1]) | serum triglycerides, percent of control (Rattus norvegicus [8]) | Diet (Rattus norvegicus [9]) | Diet (Rattus norvegicus [10]) | Diet (Rattus norvegicus [11]) | Diet (Rattus norvegicus [12]) | serum sterol, percent of control (Rattus norvegicus [15]) | further results
1 | 49% | CCOC(=O)c1ccc(NCCc2cccs2)cc1 | 86% |  |  |  |  |  |  | Diet (Rattus norvegicus [2]): 94%; Diet (Rattus norvegicus [3]): 86%; Diet (Rattus norvegicus [4]): 90%; Diet (Rattus norvegicus [6]): 81%; Diet (Rattus norvegicus [7]): 69%
2 | < 28% | O=C(O)c1ccc(NCCCCCCCCCc2ccccc2)cc1 | 92% | <68% | 96% | <58% | 96% | <50% |  | 
3 | < 44% | O=C(O)c1ccc(NCCCCCCCCCCc2ccccc2)cc1 | <87% | 81% | 89% | 88% | <87% | <79% |  | 
4 | 69% | CCOC(=O)c1ccc(NCCCCCc2ccccc2)cc1 |  | 62% | 85% | 66% |  |  | 90% | Diet (Rattus norvegicus [13]): 92%; Diet (Rattus norvegicus [14]): 84%
5 | 0% | COc1ccccc1CCCNc1ccc(C(=O)O)cc1 |  |  |  |  |  |  | 110% | Diet (Rattus norvegicus [16]): 100%; Diet (Rattus norvegicus [2]): 87%; Diet (Rattus norvegicus [13]): 102%; Diet (Rattus norvegicus [4]): 100%; Diet (Rattus norvegicus [7]): 72%
6 | < 54% | CCOC(=O)c1ccc(NCCCCCCCc2ccccc2)cc1 | 89% | <72% | 89% | <82% | 90% | <84% |  | 
7 | < 24% | O=C(O)c1ccc(NCCCCCCCCCCCc2ccccc2)cc1 | <83% | <74% | <76% | <69% | 83% | <68% |  | 
8 | < 51% | CCCCCCCCCCc1ccc(CNc2ccc(C(=O)O)cc2)cc1 | <78% | 114% | <88% | 113% |  |  |  | Diet (Rattus norvegicus [3]): 99%; Serum triglycerides, % of control (Rattus norvegicus [17]): 100%
9 | < 36% | CCCCCCCCCCCCCOc1ccc(CNc2ccc(C(=O)O)cc2)cc1 | 81% | <56% | 100% | <65% |  |  |  | Diet (Rattus norvegicus [3]): 100%; Serum triglycerides, % of control (Rattus norvegicus [17]): <62%
10 |  | CCCCCCCOc1ccc(CNc2ccc(C(=O)OCC)cc2)cc1 | 90% | <80% | <86% | <76% |  |  |  | Diet (Rattus norvegicus [3]): 100%; Serum triglycerides, % of control (Rattus norvegicus [17]): 88%
11 | 56% | CCOC(=O)c1ccc(NCCCCc2cccs2)cc1 |  |  |  |  |  |  | 90% | Diet (Rattus norvegicus [2]): 96%; Diet (Rattus norvegicus [13]): 94%; Diet (Rattus norvegicus [4]): 97%; Diet (Rattus norvegicus [14]): 89%; Diet (Rattus norvegicus [7]): 99%
12 | < 24% | CCCCCCCOc1ccc(CNc2ccc(C(=O)O)cc2)cc1 | <84% | <72% | <84% | <70% |  |  |  | Diet (Rattus norvegicus [3]): 100%; Serum triglycerides, % of control (Rattus norvegicus [17]): 95%
13 | < 50% | CCOC(=O)c1ccc(NCCCCCCCCc2ccccc2)cc1 | 98% | <54% | 96% | <65% | 88% | <61% |  | 
14 | 26% | O=C(O)c1ccc(NCCCCCc2ccccc2)cc1 |  |  | 84% |  |  |  | 108% | Diet (Rattus norvegicus [2]): 78%; Diet (Rattus norvegicus [13]): 95%; Diet (Rattus norvegicus [14]): 96%; Diet (Rattus norvegicus [7]): 89%
15 | 19% | CCOC(=O)c1ccc(NCc2ccc(-c3ccccc3)cc2)cc1 |  | 52% | 94% |  |  |  | 94% | Diet (Rattus norvegicus [16]): 74%; Diet (Rattus norvegicus [2]): 76%; Diet (Rattus norvegicus [13]): 102%
16 | 41% | CCOC(=O)c1ccc(NCCCCCCc2ccccc2)cc1 | 82% | 43% | 84% | 45% | 89% |  |  | Diet (Rattus norvegicus [14]): 59%
17 | 17% | O=C(O)c1ccc(NCCCCCCc2ccccc2)cc1 |  | 40% | 85% | 46% | 83% | 52% | 86% | 
18 | 28% | CCOC(=O)c1ccc(NCCCc2ccc(N)cc2)cc1 |  | 79% |  |  |  |  | 100% | serum sterol level, percent of control (Rattus norvegicus [18]): 97%; Diet (Rattus norvegicus [19]): 113%; Diet (Rattus norvegicus [20]): 93%; serum triglycerides, percent of control (Rattus norvegicus [21]): 70%
